# Measured values: ChEMBL document CHEMBL1799996, “Novel C8-linked pyrrolobenzodiazepine (PBD)-heterocycle conjugates that recognize DNA sequences containing an inverted CCAAT box” (2011)
# Assays:
# [1] = system: Nucleic Acid; experiment: Binding affinity to calf thymus DNA assessed as change in melting temperature at 5 uM at pH 7 after 4 hrs by thermal denaturation assay; type: nucleic-acid assay; conditions: Bos taurus
# [2] = system: Nucleic Acid; experiment: Binding affinity to calf thymus DNA assessed as change in melting temperature at 5 uM at pH 7 after 18 hrs by thermal denaturation assay; type: nucleic-acid assay; conditions: Bos taurus
# [3] = Cytotoxicity against human NCI60 cells; type: functional
# Method in brief: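 NCI 60-cell-line panel. GI50, TGI and LC50 (50% growth inhibition, total growth inhibition and 50% lethality) are given as the mean across all 60 lines.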
# [4] = system: Nucleic Acid; experiment: Binding affinity to ICB1 site of human topoisomerase 2alpha promoter after 17 hrs by DNase 1 footprinting assay; type: nucleic-acid assay
# Method in brief: (§1)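 Reported value is the lowest conjugate concentration that gives a measurable footprint at the respective inverted CCAAT site.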
# [5] = system: Nucleic Acid; experiment: Binding affinity to ICB2 site of human topoisomerase 2alpha promoter after 17 hrs by DNase 1 footprinting assay; type: nucleic-acid assay; method in brief: as §1
Compound,ΔTm [1],ΔTm [2],GI50 [3],LC50 (50% lethal concentration) [3],TGI [3],Activity [4],Activity [5]
COC(=O)CCCOc1cc2c(cc1OC)C(=O)N1CCC[C@H]1C=N2,0.3 °C,0.4 °C,1.74 µM,46.8 µM,11.8 µM,–,–
COC(=O)c1cc(NC(=O)c2cc(NC(=O)CCCOc3cc4c(cc3OC)C(=O)N3CCC[C@H]3C=N4)cn2C)cn1C,14.5 °C,15.1 °C,0.011 µM,10 µM,0.12 µM,1 µM,1 µM
